# Assays:
# [1] = system: Jurkat; experiment: Induction of apoptosis in human Jurkat cells assessed as activation of DEVDase at 5 uM after 4 hrs by fluorometric assay relative to control; type: functional
# Outline: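 Jurkat cells (20,000/well, 0.5% FBS RPMI) were treated 4 h with 5 µM compound and lysed 15 min in PIPES pH 7 buffer with NP-40, cytochalasin B and protease inhibitors. An equal volume of 2× caspase buffer containing 100 µM Ac-DEVD-AFC was added. AFC fluorescence (ex 390/em 510 nm) was read every 2 min for 1 h at 37 °C; the linear slope was taken as activity, expressed as fold over DMSO control. Data: 2 experiments, triplicate.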
# [2] = Cytotoxicity against human Jurkat T cells assessed as cell viability after 24 hrs by CellTiter-Glo assay; type: functional, cell-based
# Outline: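 Jurkat cells were seeded the day before treatment in RPMI with 0.5% FBS (10,000 cells/well). They were treated in triplicate across an 8-point dose series starting at 10 µM, with DMSO ≤0.1% as solvent control. ATP was measured by CellTiter-Glo luminescence after 24 h; a time-0 reading separated cytostatic from cytotoxic effects. IC50 was fitted from the curve.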
# [3] = Cytotoxicity against human Jurkat T cells assessed as cell viability at 4 uM after 24 hrs by CellTiter-Glo assay relative to control; type: functional; conditions: read-out: Activity
# Outline: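 Jurkat cells in 0.5% FBS RPMI were exposed to 4 µM compound or 0.1% DMSO for 24 h. Viability was read as ATP by CellTiter-Glo luminescence and expressed as percent of solvent control; below 60% counted as cell killing. Data: three experiments, triplicate.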
# [4] = molecular target: T1, Inhibitor of nuclear factor kappa-B kinase subunit alpha (Homo sapiens) (UniProt O15111); experiment: Inhibition of recombinant IKKalpha (unknown origin) using ulight-IkappaomegaBalpha as substrate at 20 uM after 2 hrs by LANCE ultra TR-FRET assay relative to control
# T1 sequence (whole entry): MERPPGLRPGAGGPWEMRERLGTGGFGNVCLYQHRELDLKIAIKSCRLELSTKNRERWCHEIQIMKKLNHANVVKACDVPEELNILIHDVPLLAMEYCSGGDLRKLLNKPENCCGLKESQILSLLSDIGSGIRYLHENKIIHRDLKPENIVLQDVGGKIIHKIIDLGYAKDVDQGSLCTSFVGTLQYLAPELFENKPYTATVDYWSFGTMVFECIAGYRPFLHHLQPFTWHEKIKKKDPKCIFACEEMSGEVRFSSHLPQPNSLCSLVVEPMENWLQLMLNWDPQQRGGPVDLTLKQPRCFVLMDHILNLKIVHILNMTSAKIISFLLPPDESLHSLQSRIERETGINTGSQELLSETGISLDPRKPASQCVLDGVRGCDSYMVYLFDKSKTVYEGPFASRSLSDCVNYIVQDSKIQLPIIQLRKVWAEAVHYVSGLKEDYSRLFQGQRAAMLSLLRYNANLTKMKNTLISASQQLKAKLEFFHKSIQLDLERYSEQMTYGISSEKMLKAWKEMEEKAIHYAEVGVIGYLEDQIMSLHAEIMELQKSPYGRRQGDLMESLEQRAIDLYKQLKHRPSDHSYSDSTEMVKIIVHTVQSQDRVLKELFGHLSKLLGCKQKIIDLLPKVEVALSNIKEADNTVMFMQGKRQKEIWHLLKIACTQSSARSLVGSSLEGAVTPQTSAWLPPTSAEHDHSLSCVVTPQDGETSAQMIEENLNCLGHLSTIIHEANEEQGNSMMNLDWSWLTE
# Outline: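 Recombinant IKKα (4 nM), IKKβ (1 nM) or IKKε (2 nM) in 50 mM Hepes pH 7.4, 10 mM MgCl2, 1 mM EGTA, 2 mM DTT, 0.01% Tween-20. Substrate was 50 nM ULight-IκBα (IKKα/β) or ULight-rpS6 (IKKε); ATP was 1.25 µM (α/β) or 5 µM (ε). Compound was tested at 20 µM. Incubation was 1 h (IKKβ) or 2 h (IKKα/ε) at room temperature, stopped with 20 mM EDTA plus 2 nM Eu-anti-phospho antibody, then TR-FRET 665/615 nm. Results are percent inhibition versus solvent; 3–4 experiments, triplicate.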
# [5] = molecular target: T2, Inhibitor of nuclear factor kappa-B kinase subunit beta (Homo sapiens, UniProt O14920); experiment: Inhibition of recombinant IKKbeta (unknown origin) using ulight-IkappaomegaBalpha as substrate after 1 hr by LANCE ultra TR-FRET assay
# T2 sequence (O14920 whole entry): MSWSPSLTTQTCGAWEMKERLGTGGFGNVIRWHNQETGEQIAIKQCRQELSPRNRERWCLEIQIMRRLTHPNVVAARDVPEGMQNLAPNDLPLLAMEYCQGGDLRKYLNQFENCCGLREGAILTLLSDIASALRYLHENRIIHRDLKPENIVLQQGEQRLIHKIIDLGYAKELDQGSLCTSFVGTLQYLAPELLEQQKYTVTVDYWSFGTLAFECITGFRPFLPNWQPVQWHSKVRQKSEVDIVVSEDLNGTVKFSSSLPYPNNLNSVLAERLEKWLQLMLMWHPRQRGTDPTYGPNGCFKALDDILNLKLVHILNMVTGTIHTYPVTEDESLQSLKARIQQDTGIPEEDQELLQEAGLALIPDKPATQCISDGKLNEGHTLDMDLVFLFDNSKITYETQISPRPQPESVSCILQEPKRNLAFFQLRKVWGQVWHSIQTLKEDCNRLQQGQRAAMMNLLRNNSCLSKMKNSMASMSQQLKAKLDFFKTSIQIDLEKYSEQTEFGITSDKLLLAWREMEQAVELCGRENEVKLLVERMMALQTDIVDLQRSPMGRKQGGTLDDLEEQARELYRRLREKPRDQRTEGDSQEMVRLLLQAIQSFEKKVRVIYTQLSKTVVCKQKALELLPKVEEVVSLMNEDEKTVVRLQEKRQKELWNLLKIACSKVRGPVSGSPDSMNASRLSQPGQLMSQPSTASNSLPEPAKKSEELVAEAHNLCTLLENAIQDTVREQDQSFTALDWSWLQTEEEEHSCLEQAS
# [6] = molecular target: T3, Inhibitor of nuclear factor kappa-B kinase subunit epsilon (Homo sapiens) (UniProt Q14164); experiment: Inhibition of recombinant IKKepsilon (unknown origin) using ulight-rpS6 as substrate at 20 uM after 2 hrs by LANCE ultra TR-FRET assay relative to control
# T3 sequence (whole entry): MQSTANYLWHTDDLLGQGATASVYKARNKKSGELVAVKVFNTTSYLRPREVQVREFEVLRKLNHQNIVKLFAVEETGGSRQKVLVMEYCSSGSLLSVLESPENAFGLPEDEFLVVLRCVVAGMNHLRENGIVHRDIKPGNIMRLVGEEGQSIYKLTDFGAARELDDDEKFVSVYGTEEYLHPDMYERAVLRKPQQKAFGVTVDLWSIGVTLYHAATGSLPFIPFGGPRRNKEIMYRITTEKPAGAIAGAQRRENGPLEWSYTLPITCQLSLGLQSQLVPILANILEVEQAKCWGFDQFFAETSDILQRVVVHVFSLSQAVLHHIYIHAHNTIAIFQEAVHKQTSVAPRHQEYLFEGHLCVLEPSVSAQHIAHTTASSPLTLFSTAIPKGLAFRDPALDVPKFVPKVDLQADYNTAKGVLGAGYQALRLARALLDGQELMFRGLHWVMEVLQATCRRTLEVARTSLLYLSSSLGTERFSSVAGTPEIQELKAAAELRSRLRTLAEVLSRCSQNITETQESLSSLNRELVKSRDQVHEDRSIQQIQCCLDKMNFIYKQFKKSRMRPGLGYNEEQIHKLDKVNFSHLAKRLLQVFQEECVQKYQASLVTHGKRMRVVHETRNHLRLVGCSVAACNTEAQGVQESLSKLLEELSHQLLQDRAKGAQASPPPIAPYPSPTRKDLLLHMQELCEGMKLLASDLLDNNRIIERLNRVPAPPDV
# [7] = molecular target: T4, Inhibitor of nuclear factor kappa-B kinase subunit beta (Homo sapiens) (UniProt O14920); experiment: Inhibition of recombinant IKKbeta (unknown origin) using ulight-IkappaomegaBalpha as substrate at 20 uM after 1 hr by LANCE ultra TR-FRET assay relative to control
# T4 sequence (whole entry): T2 sequence (O14920 whole entry)
# [8] = molecular target: T5, Retinoic acid receptor alpha (Homo sapiens, UniProt P10276); experiment: Inverse agonist activity at RARalpha (unknown origin)
# T5 sequence (P10276 whole entry): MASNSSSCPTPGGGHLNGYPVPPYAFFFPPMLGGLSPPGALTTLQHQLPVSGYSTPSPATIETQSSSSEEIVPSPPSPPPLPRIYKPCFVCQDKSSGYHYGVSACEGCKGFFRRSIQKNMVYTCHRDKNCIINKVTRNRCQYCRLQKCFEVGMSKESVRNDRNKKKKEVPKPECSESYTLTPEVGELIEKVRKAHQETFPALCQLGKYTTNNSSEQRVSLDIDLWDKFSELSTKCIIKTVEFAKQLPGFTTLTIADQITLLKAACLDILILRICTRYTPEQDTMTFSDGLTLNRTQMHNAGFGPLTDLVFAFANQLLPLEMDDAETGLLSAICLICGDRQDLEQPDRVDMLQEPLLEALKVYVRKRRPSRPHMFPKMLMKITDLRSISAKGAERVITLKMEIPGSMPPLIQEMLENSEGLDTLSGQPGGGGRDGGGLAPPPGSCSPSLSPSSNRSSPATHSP
# [9] = molecular target: T6, Retinoic acid receptor alpha (Homo sapiens) (UniProt P10276); experiment: Antagonist activity at Gal4-fused RARalpha (unknown origin) transfected in HEK293 cells assessed as ATRA-induced transcriptional activity at 4 uM by luciferase/beta-galactosidase reporter gene assay relative to ATRA-treated control; type: cell-based; set-up: scale not given: the % may be the effect or the level left
# T6 sequence (whole entry): T5 sequence (P10276 whole entry)
# Outline: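 Same Gal4-RARα HEK-293 UAS-luciferase system, stimulated with 0.1 µM atRA alone or with 4 µM compound (40-fold molar excess); 1 µM UVI2024 served as control antagonist. Background-subtracted luciferase was normalized to β-galactosidase and given as percent of atRA-stimulated cells. Data: 2–3 experiments, triplicate.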
# [10] = molecular target: T6, Retinoic acid receptor alpha (Homo sapiens); experiment: Agonist activity at Gal4-fused RARalpha (unknown origin) transfected in HEK293 cells assessed as induction of transcriptional activity at 4 uM after 6 hrs by luciferase/beta-galactosidase reporter gene assay relative to control; type: cell-based
# Outline: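 Gal4-RARα or Gal4-RXRα (10 ng) plus 2 ng β-galactosidase vector, calcium phosphate transfection into HEK-293 cells carrying a 5×UAS luciferase reporter. After 16 h, cells were washed and given 5% charcoal-treated FBS medium, then rested 2 h. Stimulation was with 4 µM compound or 0.1% DMSO; controls were 1 µM atRA (RARα) or 1 µM CD3254 (RXRα). Harvest was at 6 h (RARα) or 24 h (RXRα). Luciferase/β-gal ratio was expressed as fold over unstimulated cells. Data: 2 experiments, triplicate.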
# [11] = molecular target: T7, Retinoic acid receptor RXR-alpha (Homo sapiens) (UniProt P19793); experiment: Antagonist activity at recombinant GST-tagged RXRalpha LBD (unknown origin) assessed as inhibition of CD3254-induced fluorescein labeled D22 coactivator recruitment at 8 uM after 4 hrs by TR-FRET assay
# T7 sequence (whole entry): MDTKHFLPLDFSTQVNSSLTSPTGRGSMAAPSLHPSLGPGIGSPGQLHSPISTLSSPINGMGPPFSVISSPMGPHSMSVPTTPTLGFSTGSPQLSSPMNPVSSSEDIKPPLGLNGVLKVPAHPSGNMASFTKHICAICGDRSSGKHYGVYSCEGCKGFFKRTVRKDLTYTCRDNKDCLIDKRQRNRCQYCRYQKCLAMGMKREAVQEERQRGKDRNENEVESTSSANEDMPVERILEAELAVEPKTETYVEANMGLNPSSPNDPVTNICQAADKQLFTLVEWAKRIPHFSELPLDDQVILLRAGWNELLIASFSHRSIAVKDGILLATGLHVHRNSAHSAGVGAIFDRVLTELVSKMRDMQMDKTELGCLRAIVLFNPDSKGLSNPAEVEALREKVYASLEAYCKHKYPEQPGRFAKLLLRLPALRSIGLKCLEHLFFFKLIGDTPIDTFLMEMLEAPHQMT
# Outline: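 GST-RXRα LBD (5 nM) was incubated at room temperature with 150 nM fluorescein-D22 peptide in pH 7.4 Hepes binding buffer containing DTT, with a suboptimal concentration of CD3254 plus test ligand (≤1% DMSO). Terbium anti-GST antibody (2 nM) was the donor. The 520/495 nm TR-FRET ratio was read after 4 h and expressed as Delta F% versus controls lacking GST-RXRα.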
inhibition [4] [%],IC50 [5] [µM],inhibition [6] [%],inhibition [7] [%],IC50 [8] [µM],Activity [9] [%],fold change (FC) [10],SMILES,fold change (FC) [1],IC50 [2] [µM],viability at 4 µM [3] [%],inhibition [11] [%]
56.3,11.8,15.8,43.9,,,,COCCOCOc1ccc(C(=O)/C=C/c2ccc(C(=O)O)cc2)cc1C12CC3CC(CC(C3)C1)C2,20.7,3.33,28.5,
,,,,0.114,7.1,1.3,CC1(C)CC=C(C#Cc2ccccc2)c2cc(/C=C/c3ccc(C(=O)O)cc3)ccc21,,,,
41.3,,24.1,40.6,,,,O=C(O)/C=C/c1ccc(-c2ccc(O)c(C34CC5CC(CC(C5)C3)C4)c2)c(Cl)c1,74.3,,6.6,
,,,,,,,CCCCCOc1cc2c(cc1-c1cc(/C=C/C(=O)O)ccc1O)C(C)(C)CCC2(C)C,,,,25
5,,14.4,0,,,,CC(=O)NCCCOc1cc(/C=C/C(=O)O)ccc1-c1ccc(O)c(C23CC4CC(CC(C4)C2)C3)c1,6.1,,42.7,
